Reference: ChEMBL document CHEMBL3352666, “Human Toll-like receptor 8-selective agonistic activities in 1-alkyl-1H-benzimidazol-2-amines” (J Med Chem, 2014)
Calls of active or inactive are those of the source.

Columns and labels:
Assay type in all cases: cell-based
[1] = target: Toll-like receptor 4 (Homo sapiens) (UniProt O00206); assay: Agonist activity at human TLR4 stably expressed in HEK293 cells co-expressing secreted alkaline phosphatase assessed as NF-kappaB induction by liquid handler-assisted reporter gene assay
Toll-like receptor 4 (Homo sapiens), sequence (O00206 whole entry): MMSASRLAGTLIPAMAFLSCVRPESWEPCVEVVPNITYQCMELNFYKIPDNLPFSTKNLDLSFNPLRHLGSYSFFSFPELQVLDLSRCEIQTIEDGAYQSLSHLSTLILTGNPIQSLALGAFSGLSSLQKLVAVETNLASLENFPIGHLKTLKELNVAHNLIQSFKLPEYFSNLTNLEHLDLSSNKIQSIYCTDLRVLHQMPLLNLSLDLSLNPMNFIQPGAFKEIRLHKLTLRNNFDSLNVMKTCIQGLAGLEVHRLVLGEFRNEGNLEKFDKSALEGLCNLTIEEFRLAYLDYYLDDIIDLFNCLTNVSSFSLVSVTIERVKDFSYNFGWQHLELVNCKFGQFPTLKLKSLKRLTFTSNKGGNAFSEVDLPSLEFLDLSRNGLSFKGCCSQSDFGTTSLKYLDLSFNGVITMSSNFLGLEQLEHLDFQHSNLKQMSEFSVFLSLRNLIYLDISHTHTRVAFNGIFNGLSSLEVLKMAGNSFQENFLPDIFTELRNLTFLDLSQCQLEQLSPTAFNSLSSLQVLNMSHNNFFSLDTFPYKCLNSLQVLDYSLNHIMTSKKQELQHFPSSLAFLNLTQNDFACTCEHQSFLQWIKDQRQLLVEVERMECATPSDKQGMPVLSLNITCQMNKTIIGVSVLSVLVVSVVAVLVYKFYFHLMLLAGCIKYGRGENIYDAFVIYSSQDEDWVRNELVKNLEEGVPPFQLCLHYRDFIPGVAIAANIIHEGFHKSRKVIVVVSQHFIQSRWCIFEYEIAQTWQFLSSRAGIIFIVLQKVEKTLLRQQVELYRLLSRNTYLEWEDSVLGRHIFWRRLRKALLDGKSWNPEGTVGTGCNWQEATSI
Procedure, shortened: (§1)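 HEK293 reporter cells stably co-transfected with the respective human TLR or NOD receptor plus NF-κB/AP-1-driven secreted alkaline phosphatase, kept in selection medium. About 10^5 cells/ml were incubated with graded concentrations of test compound in 384-well format. Supernatant sAP was read colorimetrically at 620 nm with an alkaline phosphatase-specific chromogen in detection medium.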

[2] = target: Nucleotide-binding oligomerization domain-containing protein 2 (Homo sapiens, UniProt Q9HC29); assay: Agonist activity at human NOD2 stably expressed in HEK293 cells co-expressing secreted alkaline phosphatase assessed as NF-kappaB induction by liquid handler-assisted reporter gene assay; procedure, shortened: as §1
Nucleotide-binding oligomerization domain-containing protein 2, sequence (Q9HC29 whole entry, the tested form may be a part): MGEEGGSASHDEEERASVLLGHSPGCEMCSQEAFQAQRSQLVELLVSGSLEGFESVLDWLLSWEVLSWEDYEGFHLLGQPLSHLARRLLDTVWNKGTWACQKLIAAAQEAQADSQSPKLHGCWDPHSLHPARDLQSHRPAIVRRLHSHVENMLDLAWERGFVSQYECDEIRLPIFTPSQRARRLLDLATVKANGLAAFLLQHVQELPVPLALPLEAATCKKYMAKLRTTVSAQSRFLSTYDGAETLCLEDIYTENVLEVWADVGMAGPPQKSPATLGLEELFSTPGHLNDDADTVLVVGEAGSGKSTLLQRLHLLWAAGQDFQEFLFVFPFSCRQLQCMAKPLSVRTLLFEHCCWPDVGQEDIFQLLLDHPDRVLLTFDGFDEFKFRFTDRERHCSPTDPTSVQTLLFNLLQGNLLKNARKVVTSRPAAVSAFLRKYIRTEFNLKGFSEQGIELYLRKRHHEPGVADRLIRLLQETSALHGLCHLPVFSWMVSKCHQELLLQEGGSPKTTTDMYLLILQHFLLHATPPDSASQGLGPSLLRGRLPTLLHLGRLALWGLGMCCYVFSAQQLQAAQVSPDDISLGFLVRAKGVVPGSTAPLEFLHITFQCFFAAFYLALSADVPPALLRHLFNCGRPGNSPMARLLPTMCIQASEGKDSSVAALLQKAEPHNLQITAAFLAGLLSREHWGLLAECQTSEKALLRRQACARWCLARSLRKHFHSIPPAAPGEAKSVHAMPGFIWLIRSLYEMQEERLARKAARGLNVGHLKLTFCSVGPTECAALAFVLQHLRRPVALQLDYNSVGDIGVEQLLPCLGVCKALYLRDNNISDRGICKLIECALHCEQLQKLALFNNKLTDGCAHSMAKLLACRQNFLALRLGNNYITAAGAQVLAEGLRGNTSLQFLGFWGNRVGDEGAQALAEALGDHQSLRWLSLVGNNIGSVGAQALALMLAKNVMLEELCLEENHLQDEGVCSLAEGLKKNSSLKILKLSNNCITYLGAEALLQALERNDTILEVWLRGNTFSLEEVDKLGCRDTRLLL

[3] = target: T1, Toll-like receptor 9 (Homo sapiens) (UniProt Q9NR96); assay: Agonist activity at human TLR9 stably expressed in HEK293 cells co-expressing secreted alkaline phosphatase assessed as NF-kappaB induction by liquid handler-assisted reporter gene assay; procedure, shortened: as §1
T1 sequence (whole entry): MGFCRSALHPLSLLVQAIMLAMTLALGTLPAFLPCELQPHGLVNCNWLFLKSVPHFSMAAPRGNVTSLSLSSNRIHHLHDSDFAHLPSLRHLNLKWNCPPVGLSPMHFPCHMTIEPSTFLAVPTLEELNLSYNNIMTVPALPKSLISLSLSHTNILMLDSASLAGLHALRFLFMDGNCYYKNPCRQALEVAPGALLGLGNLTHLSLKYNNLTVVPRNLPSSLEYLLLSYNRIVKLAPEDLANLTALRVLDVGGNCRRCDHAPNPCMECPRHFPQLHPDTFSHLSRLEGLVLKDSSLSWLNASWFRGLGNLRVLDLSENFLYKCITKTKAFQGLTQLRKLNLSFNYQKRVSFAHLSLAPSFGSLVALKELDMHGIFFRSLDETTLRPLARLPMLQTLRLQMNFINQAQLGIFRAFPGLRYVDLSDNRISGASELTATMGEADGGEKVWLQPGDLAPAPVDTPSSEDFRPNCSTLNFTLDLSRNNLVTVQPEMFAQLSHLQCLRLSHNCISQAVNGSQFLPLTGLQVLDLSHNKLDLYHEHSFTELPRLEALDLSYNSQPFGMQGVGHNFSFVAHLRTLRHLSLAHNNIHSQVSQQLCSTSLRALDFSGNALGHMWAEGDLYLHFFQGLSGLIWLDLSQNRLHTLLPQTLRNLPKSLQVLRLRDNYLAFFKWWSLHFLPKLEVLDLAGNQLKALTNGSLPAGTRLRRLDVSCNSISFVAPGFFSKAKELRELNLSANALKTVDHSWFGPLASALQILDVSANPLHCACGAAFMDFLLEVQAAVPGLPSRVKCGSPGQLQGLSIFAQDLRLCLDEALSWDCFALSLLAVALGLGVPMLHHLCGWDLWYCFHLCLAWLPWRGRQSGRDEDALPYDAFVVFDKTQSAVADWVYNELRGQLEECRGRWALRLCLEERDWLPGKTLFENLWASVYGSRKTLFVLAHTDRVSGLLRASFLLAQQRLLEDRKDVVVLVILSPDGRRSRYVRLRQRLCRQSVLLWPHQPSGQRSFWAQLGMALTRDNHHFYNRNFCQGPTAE

[4] = target: Toll-like receptor 2 (Homo sapiens) (UniProt O60603); assay: Agonist activity at human TLR2 stably expressed in HEK293 cells co-expressing secreted alkaline phosphatase assessed as NF-kappaB induction by liquid handler-assisted reporter gene assay; procedure, shortened: as §1
Toll-like receptor 2 (Homo sapiens), sequence (O60603 whole entry): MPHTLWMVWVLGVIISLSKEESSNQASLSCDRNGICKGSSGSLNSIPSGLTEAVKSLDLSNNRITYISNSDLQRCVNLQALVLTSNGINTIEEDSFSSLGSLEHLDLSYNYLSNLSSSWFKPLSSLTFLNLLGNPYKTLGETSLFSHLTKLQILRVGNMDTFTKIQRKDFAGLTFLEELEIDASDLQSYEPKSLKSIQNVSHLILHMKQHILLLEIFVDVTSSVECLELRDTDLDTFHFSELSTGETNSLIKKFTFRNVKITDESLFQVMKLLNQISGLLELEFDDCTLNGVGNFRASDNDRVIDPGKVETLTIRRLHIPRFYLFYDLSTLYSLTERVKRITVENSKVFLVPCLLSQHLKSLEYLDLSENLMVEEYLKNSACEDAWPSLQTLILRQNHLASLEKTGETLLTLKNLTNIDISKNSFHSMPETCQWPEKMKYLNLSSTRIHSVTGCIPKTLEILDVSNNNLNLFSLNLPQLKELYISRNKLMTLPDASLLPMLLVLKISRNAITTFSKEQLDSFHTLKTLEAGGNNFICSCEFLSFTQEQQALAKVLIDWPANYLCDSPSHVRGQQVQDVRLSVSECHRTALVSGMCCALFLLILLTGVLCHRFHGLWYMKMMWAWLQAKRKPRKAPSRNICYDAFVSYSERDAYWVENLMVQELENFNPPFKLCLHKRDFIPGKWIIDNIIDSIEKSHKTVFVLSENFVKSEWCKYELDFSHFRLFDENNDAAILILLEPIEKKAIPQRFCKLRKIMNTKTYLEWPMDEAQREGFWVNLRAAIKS

[5] = target: T2, Toll-like receptor 7 (Homo sapiens) (UniProt Q9NYK1); assay: Agonist activity at human TLR7 stably expressed in HEK293 cells co-expressing secreted alkaline phosphatase assessed as NF-kappaB induction by liquid handler-assisted reporter gene assay; procedure, shortened: as §1
T2 sequence (whole entry): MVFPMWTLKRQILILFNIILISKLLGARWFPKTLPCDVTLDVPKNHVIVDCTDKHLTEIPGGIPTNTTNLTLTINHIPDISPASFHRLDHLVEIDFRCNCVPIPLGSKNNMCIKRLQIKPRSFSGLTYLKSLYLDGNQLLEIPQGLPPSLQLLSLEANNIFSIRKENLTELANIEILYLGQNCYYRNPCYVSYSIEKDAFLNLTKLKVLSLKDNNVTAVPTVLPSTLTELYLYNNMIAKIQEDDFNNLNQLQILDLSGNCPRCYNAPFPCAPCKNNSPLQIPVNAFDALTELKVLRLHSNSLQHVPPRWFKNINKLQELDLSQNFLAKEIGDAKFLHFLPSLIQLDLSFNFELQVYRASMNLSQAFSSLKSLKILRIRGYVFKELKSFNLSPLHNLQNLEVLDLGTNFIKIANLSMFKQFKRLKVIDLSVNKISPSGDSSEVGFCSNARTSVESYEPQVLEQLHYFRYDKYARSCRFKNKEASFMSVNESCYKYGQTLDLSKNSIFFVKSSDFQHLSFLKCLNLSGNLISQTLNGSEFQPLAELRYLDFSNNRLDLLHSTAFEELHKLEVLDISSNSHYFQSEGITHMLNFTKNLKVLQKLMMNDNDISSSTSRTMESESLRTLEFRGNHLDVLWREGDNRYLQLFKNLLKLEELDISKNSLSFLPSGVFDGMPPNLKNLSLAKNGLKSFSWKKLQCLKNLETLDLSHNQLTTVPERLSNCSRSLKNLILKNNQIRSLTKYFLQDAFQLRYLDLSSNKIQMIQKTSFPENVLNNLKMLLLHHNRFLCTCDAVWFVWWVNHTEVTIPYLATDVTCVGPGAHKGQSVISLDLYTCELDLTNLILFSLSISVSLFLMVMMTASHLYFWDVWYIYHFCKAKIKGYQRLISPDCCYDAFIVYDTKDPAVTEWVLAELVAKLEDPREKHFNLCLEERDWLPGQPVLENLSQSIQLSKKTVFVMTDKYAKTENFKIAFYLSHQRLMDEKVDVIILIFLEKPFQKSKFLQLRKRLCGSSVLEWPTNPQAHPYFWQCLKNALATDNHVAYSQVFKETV

[6] = target: Toll-like receptor 3 (Homo sapiens) (UniProt O15455); assay: Agonist activity at human TLR3 stably expressed in HEK293 cells co-expressing secreted alkaline phosphatase assessed as NF-kappaB induction by liquid handler-assisted reporter gene assay; procedure, shortened: as §1
Toll-like receptor 3 (Homo sapiens), sequence (O15455 whole entry): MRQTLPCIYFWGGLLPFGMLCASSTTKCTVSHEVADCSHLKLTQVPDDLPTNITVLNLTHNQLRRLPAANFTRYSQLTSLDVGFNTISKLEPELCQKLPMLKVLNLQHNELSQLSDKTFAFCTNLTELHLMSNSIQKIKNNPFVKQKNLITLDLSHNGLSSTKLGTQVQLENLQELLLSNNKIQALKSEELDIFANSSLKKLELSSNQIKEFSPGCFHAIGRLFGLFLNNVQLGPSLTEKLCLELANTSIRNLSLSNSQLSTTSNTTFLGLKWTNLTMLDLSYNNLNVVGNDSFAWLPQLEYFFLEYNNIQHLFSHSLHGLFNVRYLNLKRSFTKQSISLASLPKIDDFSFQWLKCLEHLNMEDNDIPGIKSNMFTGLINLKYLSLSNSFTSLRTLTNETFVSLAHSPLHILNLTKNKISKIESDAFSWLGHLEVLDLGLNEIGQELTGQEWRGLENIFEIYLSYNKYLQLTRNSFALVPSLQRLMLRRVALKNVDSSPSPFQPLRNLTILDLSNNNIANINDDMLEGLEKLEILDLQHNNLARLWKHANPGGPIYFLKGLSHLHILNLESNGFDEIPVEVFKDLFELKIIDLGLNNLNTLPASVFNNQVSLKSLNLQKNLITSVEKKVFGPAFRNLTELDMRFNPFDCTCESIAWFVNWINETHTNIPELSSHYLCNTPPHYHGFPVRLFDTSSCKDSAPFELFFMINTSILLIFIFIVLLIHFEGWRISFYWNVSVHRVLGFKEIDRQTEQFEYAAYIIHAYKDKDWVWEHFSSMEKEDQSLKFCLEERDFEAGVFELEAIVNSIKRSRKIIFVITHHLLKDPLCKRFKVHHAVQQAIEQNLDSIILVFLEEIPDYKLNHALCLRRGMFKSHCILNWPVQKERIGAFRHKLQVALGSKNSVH

Measured: Activity

CCCCCn1c(N)nc2c(C(F)(F)F)cccc21
inactive: [1] | [2] | [3] | [4] | [5] | [6]

CCCCCn1c(N)nc2c(Cc3ccccc3)cccc21
inactive: [1] | [2] | [3] | [4] | [5] | [6]

CCCCC1(O)C(N)=Nc2ccccc21 (stereo unspecified)
inactive: [1] | [2] | [3] | [4] | [5] | [6]

CCCCCn1c(N)nc2cnccc21
inactive: [1] | [2] | [3] | [4] | [5] | [6]

CCCCCn1c(N)nc2c(F)cccc21
inactive: [1] | [2] | [3] | [4] | [5] | [6]

CCCCOC(=O)n1c(N)nc2ccccc21
inactive: [1] | [2] | [3] | [4] | [5] | [6]

CCCCCn1c(N)nc2c(C)cccc21
inactive: [1] | [2] | [3] | [4] | [5] | [6]

CCCCCn1c(N)nc2c(Cl)cccc21
inactive: [1] | [2] | [3] | [4] | [5] | [6]

CCCCCn1c(N)nc2cccnc21
inactive: [1] | [2] | [3] | [4] | [5] | [6]

CCCCCn1c(N)nc2c(Br)cccc21
inactive: [1] | [2] | [3] | [4] | [5] | [6]

CCCCCn1c(N)nc2c(OCc3ccccc3)cccc21
inactive: [1] | [2] | [3] | [4] | [5] | [6]

Nc1nc2ccccc2n1Cc1ccccc1
inactive: [1] | [2] | [3] | [4] | [5] | [6]

CCCCCn1c(N)nc2c([N+](=O)[O-])cccc21
inactive: [1] | [2] | [3] | [4] | [5] | [6]

CCCCCn1c(N)nc2ccc3ccccc3c21
inactive: [1] | [2] | [3] | [4] | [5] | [6]

CCCCC1C(N)=Nc2ccccc21.Cl (stereo unspecified)
inactive: [1] | [2] | [3] | [4] | [5] | [6]

NCc1cccc(Cn2c(N)nc3ccccc32)c1
inactive: [1] | [2] | [3] | [4] | [5] | [6]

CCCCCn1c(NC(C)=O)nc2ccccc21
inactive: [1] | [2] | [3] | [4] | [5] | [6]

CCCCCn1c(N)nc2ncccc21
inactive: [1] | [2] | [3] | [4] | [5] | [6]

CCCCCn1c(N)nc2ccncc21
inactive: [1] | [2] | [3] | [4] | [5] | [6]

CCCCCn1c(N)nc2c(-c3ccccc3)cccc21
inactive: [1] | [2] | [3] | [4] | [5] | [6]

CCCCCn1c(N)nc2cc3ccccc3cc21
inactive: [1] | [2] | [3] | [4] | [5] | [6]
